ChEMBL document CHEMBL1255475, “Mutant prevention concentrations of four carbapenems against gram-negative rods” (2010)
Converted amounts (≈) assume the structure as drawn.

Legend:
Format in all cases: functional
Escherichia coli [1] = assay: Antibacterial activity against beta-lactamase-positive ESBL-positive Escherichia coli E456 assessed as mutant prevention concentration after overnight incubation
In short: (§1)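 Overnight growth on blood trypticase soy agar (35°C, air) was resuspended in 0.9% saline and counted on drug-free Mueller-Hinton agar. […] Colonies were retested by agar dilution to confirm mutants. MPC was the lowest concentration preventing resistant-mutant growth.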

Klebsiella pneumoniae [2] = assay: Antibacterial activity against beta-lactamase-negative Klebsiella pneumoniae E420 incubated up to 7 days by agar dilution method; conditions: E420, 168 h
In short: (§2)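 MIC by CLSI agar dilution, with quality-control strains in each run. Beta-lactamase status was set by 30 μg cefazolin Kirby-Bauer disk diffusion. ESBL status was set by cefotaxime and ceftazidime disks (30 μg) with and without clavulanic acid (10 μg).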

Klebsiella pneumoniae [3] = assay: Antibacterial activity against beta-lactamase-negative Klebsiella pneumoniae E360 assessed as mutant prevention concentration after overnight incubation
Acinetobacter baumannii [4] = assay: Antibacterial activity against Acinetobacter baumannii A896 assessed as mutant prevention concentration after overnight incubation
Klebsiella pneumoniae [5] = assay: Antibacterial activity against beta-lactamase-negative Klebsiella pneumoniae E362 incubated up to 7 days by agar dilution method; conditions: E362, 168 h
Escherichia coli [6] = assay: Antibacterial activity against beta-lactamase-positive ESBL-positive Escherichia coli E458 assessed as mutant prevention concentration after overnight incubation; in short: as §1
Pseudomonas aeruginosa [7] = assay: Antibacterial activity against Pseudomonas aeruginosa P369 assessed as mutant prevention concentration after overnight incubation
Klebsiella pneumoniae [8] = assay: Antibacterial activity against beta-lactamase-negative Klebsiella pneumoniae E419 incubated up to 7 days by agar dilution method; conditions: E419, 168 h
Escherichia coli [9] = assay: Antibacterial activity against beta-lactamase-positive ESBL-positive Escherichia coli E452 assessed as mutant prevention concentration after overnight incubation; in short: as §1
Pseudomonas aeruginosa [10] = assay: Antibacterial activity against Pseudomonas aeruginosa P365 assessed as mutant prevention concentration after overnight incubation
Escherichia coli [11] = assay: Antibacterial activity against beta-lactamase-positive ESBL-positive Escherichia coli E460 incubated up to 7 days by agar dilution method; conditions: E460, 168 h; in short: as §2
Klebsiella pneumoniae [12] = assay: Antibacterial activity against beta-lactamase-positive ESBL-negative Klebsiella pneumoniae E479 incubated up to 7 days by agar dilution method; conditions: E479, 168 h
In short: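 MPC determination: overnight cultures on blood trypticase soy agar at 35°C in air were resuspended in 0.9% saline, and CFU were counted on drug-free Mueller-Hinton agar. […] Growth was retested by agar dilution to confirm mutants. MPC was the lowest concentration preventing resistant-mutant growth.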

Escherichia coli [13] = assay: Antibacterial activity against beta-lactamase-negative Escherichia coli E348 incubated up to 7 days by agar dilution method; conditions: E348, 168 h
Acinetobacter baumannii [14] = assay: Antibacterial activity against Acinetobacter baumannii A849 assessed as mutant prevention concentration after overnight incubation
Klebsiella pneumoniae [15] = assay: Antibacterial activity against beta-lactamase-negative Klebsiella pneumoniae E361 incubated up to 7 days by agar dilution method; conditions: E361, 168 h
Escherichia coli [16] = assay: Antibacterial activity against beta-lactamase-positive ESBL-positive Escherichia coli E456 incubated up to 7 days by agar dilution method; conditions: E456, 168 h; in short: as §2
Acinetobacter baumannii [17] = assay: Antibacterial activity against Acinetobacter baumannii A908 assessed as mutant prevention concentration after overnight incubation
Klebsiella pneumoniae [18] = assay: Antibacterial activity against beta-lactamase-positive ESBL-negative Klebsiella pneumoniae E481 incubated up to 7 days by agar dilution method; conditions: E481, 168 h
Klebsiella pneumoniae [19] = assay: Antibacterial activity against beta-lactamase-positive ESBL-negative Klebsiella pneumoniae E481 assessed as mutant prevention concentration after overnight incubation; in short: as §1
Klebsiella pneumoniae [20] = assay: Antibacterial activity against beta-lactamase-positive ESBL-negative Klebsiella pneumoniae E473 incubated up to 7 days by agar dilution method; conditions: E473, 168 h
Klebsiella pneumoniae [21] = assay: Antibacterial activity against beta-lactamase-positive ESBL-negative Klebsiella pneumoniae E474 assessed as mutant prevention concentration after overnight incubation; in short: as §1
Klebsiella pneumoniae [22] = assay: Antibacterial activity against beta-lactamase-negative Klebsiella pneumoniae E419 assessed as mutant prevention concentration after overnight incubation; in short: as §1
Klebsiella pneumoniae [23] = assay: Antibacterial activity against beta-lactamase-negative Klebsiella pneumoniae E417 incubated up to 7 days by agar dilution method; conditions: E417, 168 h; in short: as §2
Pseudomonas aeruginosa [24] = assay: Antibacterial activity against Pseudomonas aeruginosa P332 assessed as mutant prevention concentration after overnight incubation
Klebsiella pneumoniae [25] = assay: Antibacterial activity against beta-lactamase-negative Klebsiella pneumoniae E358 incubated up to 7 days by agar dilution method; conditions: E358, 168 h
Klebsiella pneumoniae [26] = assay: Antibacterial activity against beta-lactamase-positive ESBL-negative Klebsiella pneumoniae E511 incubated up to 7 days by agar dilution method; conditions: E511, 168 h
Escherichia coli [27] = assay: Antibacterial activity against beta-lactamase-positive ESBL-negative Escherichia coli E430 assessed as mutant prevention concentration after overnight incubation; in short: as §1
Pseudomonas aeruginosa [28] = assay: Antibacterial activity against Pseudomonas aeruginosa P320 assessed as mutant prevention concentration after overnight incubation
Pseudomonas aeruginosa [29] = assay: Antibacterial activity against Pseudomonas aeruginosa P363 assessed as mutant prevention concentration after overnight incubation
Escherichia coli [30] = assay: Antibacterial activity against beta-lactamase-negative Escherichia coli E347 assessed as mutant prevention concentration after overnight incubation
Escherichia coli [31] = assay: Antibacterial activity against beta-lactamase-negative Escherichia coli E346 assessed as mutant prevention concentration after overnight incubation
Escherichia coli [32] = assay: Antibacterial activity against beta-lactamase-positive ESBL-negative Escherichia coli E412 assessed as mutant prevention concentration after overnight incubation; in short: as §1
Klebsiella pneumoniae [33] = assay: Antibacterial activity against beta-lactamase-positive ESBL-negative Klebsiella pneumoniae E472 assessed as mutant prevention concentration after overnight incubation; in short: as §1
Pseudomonas aeruginosa [34] = assay: Antibacterial activity against Pseudomonas aeruginosa P328 assessed as mutant prevention concentration after overnight incubation
Pseudomonas aeruginosa [35] = assay: Antibacterial activity against Pseudomonas aeruginosa P335 assessed as mutant prevention concentration after overnight incubation
Acinetobacter baumannii [36] = assay: Antibacterial activity against Acinetobacter baumannii A884 assessed as mutant prevention concentration after overnight incubation
Escherichia coli [37] = assay: Antibacterial activity against beta-lactamase-positive ESBL-negative Escherichia coli E484 incubated up to 7 days by agar dilution method; conditions: E484, 168 h
Pseudomonas aeruginosa [38] = assay: Antibacterial activity against Pseudomonas aeruginosa P352 assessed as mutant prevention concentration after overnight incubation
Klebsiella pneumoniae [39] = assay: Antibacterial activity against beta-lactamase-positive ESBL-negative Klebsiella pneumoniae E472 incubated up to 7 days by agar dilution method; conditions: E472, 168 h
Pseudomonas aeruginosa [40] = assay: Antibacterial activity against Pseudomonas aeruginosa P323 assessed as mutant prevention concentration after overnight incubation
Klebsiella pneumoniae [41] = assay: Antibacterial activity against beta-lactamase-positive ESBL-positive Klebsiella pneumoniae E478 assessed as mutant prevention concentration after overnight incubation; in short: as §1
Escherichia coli [42] = assay: Antibacterial activity against beta-lactamase-positive ESBL-positive Escherichia coli E446 incubated up to 7 days by agar dilution method; conditions: E446, 168 h; in short: as §2
Escherichia coli [43] = assay: Antibacterial activity against beta-lactamase-positive ESBL-positive Escherichia coli E451 incubated up to 7 days by agar dilution method; conditions: E451, 168 h; in short: as §2
Acinetobacter baumannii [44] = assay: Antibacterial activity against Acinetobacter baumannii A850 assessed as mutant prevention concentration after overnight incubation

In the case of `C[C@@H](O)[C@H]1C(=O)N2C(C(=O)O)=C(S[C@@H]3CN[C@H](CNS(N)(=O)=O)C3)[C@H](C)[C@H]12` [DORIPENEM], the MPC (Escherichia coli [1]) is reported as 0.25 µg/mL, the MIC (Klebsiella pneumoniae [2]) is reported as 0.06 µg/mL (≈ 0.143 µM) and the MPC (Klebsiella pneumoniae [3]) is reported as 0.125 µg/mL. The MPC (Acinetobacter baumannii [4]) was 1 µg/mL, the MIC (Klebsiella pneumoniae [5]) was 0.06 µg/mL (≈ 0.143 µM) and the MPC (Escherichia coli [6]) was 0.06 µg/mL. The MPC (Pseudomonas aeruginosa [7]) was 2 µg/mL, the MIC (Klebsiella pneumoniae [8]) was 0.125 µg/mL (≈ 0.297 µM) and the MPC (Escherichia coli [9]) was 0.125 µg/mL. For the same compound, the MPC (Pseudomonas aeruginosa [10]) was 8 µg/mL, the MIC (Escherichia coli [11]) was 0.03 µg/mL (≈ 0.0713 µM) and the MIC (Klebsiella pneumoniae [12]) was 4 µg/mL (≈ 9.51 µM). For the same compound, the MIC (Escherichia coli [13]) was 0.03 µg/mL (≈ 0.0713 µM), the MPC (Acinetobacter baumannii [14]) was 16 µg/mL and the MIC (Klebsiella pneumoniae [15]) was 0.06 µg/mL (≈ 0.143 µM). The MIC (Escherichia coli [16]) was 0.03 µg/mL (≈ 0.0713 µM), the MPC (Acinetobacter baumannii [17]) was 1 µg/mL and the MIC (Klebsiella pneumoniae [18]) was 2 µg/mL (≈ 4.76 µM). It also gave an MPC (Klebsiella pneumoniae [19]) of 8 µg/mL, an MIC (Klebsiella pneumoniae [20]) of 2 µg/mL (≈ 4.76 µM) and an MPC (Klebsiella pneumoniae [21]) of 32 µg/mL. It also gave an MPC (Klebsiella pneumoniae [22]) of 0.25 µg/mL, an MIC (Klebsiella pneumoniae [23]) of 0.06 µg/mL (≈ 0.143 µM) and an MPC (Pseudomonas aeruginosa [24]) of over 4 µg/mL. The MIC (Klebsiella pneumoniae [25]) was 0.06 µg/mL (≈ 0.143 µM), the MIC (Klebsiella pneumoniae [26]) was 2 µg/mL (≈ 4.76 µM) and the MPC (Escherichia coli [27]) was 0.125 µg/mL. The MPC (Pseudomonas aeruginosa [28]) was over 2 µg/mL, the MPC (Pseudomonas aeruginosa [29]) was 4 µg/mL and the MPC (Escherichia coli [30]) was 0.06 µg/mL. It also gave an MPC (Escherichia coli [31]) of 0.06 µg/mL, an MPC (Escherichia coli [32]) of 0.125 µg/mL and an MPC (Klebsiella pneumoniae [33]) of 64 µg/mL. It also gave an MPC (Pseudomonas aeruginosa [34]) of 4 µg/mL, an MPC (Pseudomonas aeruginosa [35]) of 16 µg/mL and an MPC (Acinetobacter baumannii [36]) of 4 µg/mL. For the same compound, the MIC (Escherichia coli [37]) was 2 µg/mL (≈ 4.76 µM), the MPC (Pseudomonas aeruginosa [38]) was 2 µg/mL and the MIC (Klebsiella pneumoniae [39]) was 2 µg/mL (≈ 4.76 µM). The MPC (Pseudomonas aeruginosa [40]) was 4 µg/mL, the MPC (Klebsiella pneumoniae [41]) was over 64 µg/mL and the MIC (Escherichia coli [42]) was 0.06 µg/mL (≈ 0.143 µM). It also gave an MIC (Escherichia coli [43]) of 0.03 µg/mL (≈ 0.0713 µM) and an MPC (Acinetobacter baumannii [44]) of 8 µg/mL.

Work on `C[C@@H](O)[C@H]1C(=O)N2C(C(=O)O)=C(SCCNC=N)C[C@H]12` [IMIPENEM ANHYDROUS] yielded an MPC (Escherichia coli [1]) of 1 µg/mL, an MPC (Klebsiella pneumoniae [3]) of 1 µg/mL and an MPC (Acinetobacter baumannii [4]) of 1 µg/mL. The MPC (Escherichia coli [6]) was 0.5 µg/mL, the MPC (Pseudomonas aeruginosa [7]) was 32 µg/mL and the MPC (Escherichia coli [9]) was 0.5 µg/mL. The MPC (Pseudomonas aeruginosa [10]) was 16 µg/mL, the MPC (Acinetobacter baumannii [14]) was 64 µg/mL and the MPC (Acinetobacter baumannii [17]) was 1 µg/mL. For the same compound, the MPC (Klebsiella pneumoniae [19]) was 16 µg/mL, the MPC (Klebsiella pneumoniae [21]) was 16 µg/mL and the MPC (Klebsiella pneumoniae [22]) was 1 µg/mL. The MPC (Pseudomonas aeruginosa [24]) was 16 µg/mL, the MPC (Escherichia coli [27]) was 2 µg/mL and the MPC (Pseudomonas aeruginosa [28]) was 32 µg/mL. For the same compound, the MPC (Pseudomonas aeruginosa [29]) was 32 µg/mL, the MPC (Escherichia coli [30]) was 0.5 µg/mL and the MPC (Escherichia coli [31]) was 0.5 µg/mL. For the same compound, the MPC (Escherichia coli [32]) was 1 µg/mL, the MPC (Klebsiella pneumoniae [33]) was 32 µg/mL and the MPC (Pseudomonas aeruginosa [34]) was 32 µg/mL. The MPC (Pseudomonas aeruginosa [35]) was 32 µg/mL, the MPC (Acinetobacter baumannii [36]) was 4 µg/mL and the MPC (Pseudomonas aeruginosa [38]) was 32 µg/mL. For the same compound, the MPC (Pseudomonas aeruginosa [40]) was 64 µg/mL, the MPC (Klebsiella pneumoniae [41]) was 16 µg/mL and the MPC (Acinetobacter baumannii [44]) was 8 µg/mL.
